# Measurements collected from several papers.
# Lines come from different studies, so protocols differ.
# Read-out: enzyme activity
# Mode: inhibitor
# IGF1R: Insulin-like growth factor 1 receptor (IGF1R, Homo sapiens, UniProt P08069)
# IGF1R phosphorylated: Insulin-like growth factor 1 receptor, phosphorylated (IGF1R, Homo sapiens, UniProt P08069)
Compound,target,method,tested at,remaining activity
Cn1c(=O)n(-c2ccc(C(C)(C)C#N)cc2)c2c3cc(-c4cnc5ccccc5c4)ccc3ncc21,IGF1R,,10 µM,72%
CCN(CC)CCNC(=O)c1c(C)[nH]c(/C=C2\C(=O)Nc3ccc(F)cc32)c1C,IGF1R,,0.1 µM,75%
CCN(CC)c1ccc(C2=NNC(=O)CC2C)cc1[N+](=O)[O-] (stereo not shown),IGF1R,,10 µM,86%
O=C(Nc1cnn(-c2csc(C(=O)NC3COC3)c2)c1)Nc1ccccc1Cl,IGF1R,,5 µM,95.8%
Cc1[nH]c(/C=C2\C(=O)Nc3ccc(F)cc32)c(C)c1C(=O)N[C@H]1CCN(C(=O)N(C)C)C1,IGF1R,,0.1 µM,115%
Cc1ccc(NC(=O)c2ccc(C)c(C(F)(F)F)c2)cc1C#Cc1nn(C2CCC(O)CC2)c2ncnc(N)c12 (stereo not shown),IGF1R phosphorylated,,10 µM,91%
CC(C)(C)C(=O)c1sc(NC2CCCCC2)nc1N,IGF1R,,10 µM,118%
Cc1cnc(NC2CCOCC2)nc1-n1cnc(C(=O)NC(CN)c2cc(F)cc(Cl)c2)c1 (stereo not shown),IGF1R phosphorylated,radiometric,1 µM,108%
CCCOc1ccc(OC)c(F)c1C(=O)c1ccc(C(=O)N[C@@H]2CNC[C@H]2NC(=O)c2ccc3[nH]ncc3c2)cc1,IGF1R,,10 µM,90%
COc1cc(Nc2cnc(C#N)c(O[C@H](C)CN(C)C)n2)ncc1-c1cnn(C)c1,IGF1R,radiometric,10 µM,73%
Nc1nc(NC2CCCCC2)sc1C(=O)c1ccccc1,IGF1R,,10 µM,80%
CC(C)(C)c1nc(-c2cccc(NS(=O)(=O)c3c(F)cccc3F)c2F)c(-c2ccnc(N)n2)s1,IGF1R,radiometric,1 µM,81%
O=C(Nc1cnn(-c2csc(C(=O)NC3COC3)c2)c1)Nc1c(F)cccc1Cl,IGF1R,,5 µM,94.9%
